Assay results collected from several papers.
Lines come from different studies, so protocols differ.
Medium: plasma

SMILES | species | route | dose | setting | Cmax
CNCC[C@H](Oc1cccc2ccccc12)c1cccs1 | female human | oral | 60 mg | multiple doses, once daily | 54 ng/mL
Cn1c(=O)oc2ccc(-c3ccc(C[C@@H](C#N)NC(=O)[C@@H]4CNCCCO4)cc3)cc21 | male human | oral | 50 mg | single dose, healthy volunteers | 1040 nM
CC(C)(C(=O)N1CCOc2c(C#N)cncc2C1)C(F)F | human | oral | 10 mg | single dose, fasted, healthy volunteers | 116 ng/mL
CCCOc1ccc([C@H]2CNC(=O)N2c2ccc3[nH]cnc3c2)cc1 | human | oral | 200 mg | fasted, healthy volunteers | 989 ng/mL
CCc1nc2c(C)cc(N3CCN(CC(=O)N4CC(O)C4)CC3)cn2c1N(C)c1nc(-c2ccc(F)cc2)c(C#N)s1 | human | oral | 60 mg | single dose, fed, healthy volunteers | 600 ng/mL
CC(C)n1cc(C#N)c2cc(-n3cc(C(=O)O)cn3)ccc21 | human | oral | 200 mg | single dose, fasted, healthy volunteers | 8770 ng/mL
CCOc1cc([C@@H](CS(C)(=O)=O)N2C(=O)c3cccc(NC(C)=O)c3C2=O)ccc1OC | human | oral | 30 mg | single dose, healthy volunteers | 278 ng/mL
COCCOc1cnc2ccn([C@H](C)c3nnc4c(F)cc(-c5cnn(C)c5)cn34)c(=O)c2c1 | human | oral | 50 mg | multiple doses, once daily, patients | 730 ng/mL
N#CN1C[C@H](n2nc(-c3ccc(Oc4ccc(Cl)cn4)cc3)c(C(N)=O)c2N)CCC12CC2 | human | oral | 600 mg | fed | 1020 ng/mL
Cc1ccc(C(=O)N(CCCN)[C@@H](c2oc3cc(Cl)ccc3c(=O)c2Cc2ccccc2)C(C)C)cc1 | human | intravenous | 2 mg/m² | single dose, patients, infusion | 233 ng/mL
O=C(Nc1c(Cl)cncc1Cl)c1ccc(OC(F)F)c(OCC2CC2)c1 | human | oral | 0.375 mg | multiple doses, once daily, steady state | 11.4 ng/mL
COC(=O)N[C@@H](C)CNc1nccc(-c2cn(C(C)C)nc2-c2cc(Cl)cc(NS(C)(=O)=O)c2F)n1 | human | oral | 50 mg | single dose | 482 ng/mL
CO[C@H]1/C=C\C=C(/C)C(=O)NC2=CC(=O)C(NCCN(C)C)=C(C[C@@H](C)C[C@H](OC)[C@H](O)[C@@H](C)/C=C(\C)[C@@H]1OC(N)=O)C2=O | human | intravenous | 12 mg/m² | patients, infusion | 196 ng/mL
COc1cc(C(=O)NC2CCN(C)CC2)c(F)cc1Nc1ncc(C(F)(F)F)c(Oc2cccc3c2C(=O)N(C)C3)n1 | human | oral | 100 mg | single dose, patients | 1320 nM
NS(=O)(=O)NCCNc1nonc1C(=NO)Nc1ccc(F)c(Br)c1 | human | oral | 600 mg | multiple doses, twice daily, steady state, patients | 4820 nM
CO[C@@H]1[C@H](OC(=O)N2CC(CCN3CCOCC3)C2)CC[C@]2(CO2)[C@H]1[C@@]1(C)O[C@@H]1CC=C(C)C | human | subcutaneous | 3.6 mg | single dose, healthy volunteers | 16.1 ng/mL
Cn1cc(-c2ccc(S(=O)(=O)[C@@H]3C[C@@H](C(=O)NC4(C#N)CC4)N(C(=O)C4(C(F)(F)F)CC4)C3)c(C(F)(F)F)c2)cn1 | human | oral | 1 mg | single dose, fasted, healthy volunteers | 4.51 ng/mL
COc1ccc([C@@H]2CN(C(=O)[C@@H](O)CO)C[C@@]2(C)[C@@H](C)O)cc1OC1CN(c2ccc(C)cn2)C1 | human | oral | 30 mg | single dose, healthy volunteers | 669 ng/mL

SMILES | species | route | dose | setting | Cmax
CC(C)(Sc1ccncc1-c1ccc(C#N)c2ccccc12)C(=O)O | male human | oral | 5 mg | single dose, fasted, healthy volunteers | 72.9 ng/mL
CNCc1ccc(-c2[nH]c3cc(F)cc4c3c2CCNC4=O)cc1 | human | oral | 600 mg | multiple doses, twice daily, steady state | 2650 ng/mL
CC(C)(O)c1ccccc1-c1ccc2[nH]c(/C=C/c3ccc(C(F)(F)F)cc3)nc2c1 | male human | oral | 5 mg | single dose, fasted, healthy volunteers | 29.6 ng/mL
FC(F)(F)c1ccc(CNc2ccc(Cc3c[nH]c4ncc(Cl)cc34)cn2)cn1 | human | oral | 600 mg | multiple doses, patients | 3660 ng/mL
CCCCC1=NC2(CCCC2)C(=O)N1Cc1ccc(-c2ccccc2S(=O)(=O)Nc2noc(C)c2C)c(COCC)c1 | human | oral | 800 mg | single dose, fasted, healthy volunteers | 7650 ng/mL
O=C(/C=C/c1cccc(S(=O)(=O)Nc2ccccc2)c1)NO | human | intravenous | 1900 mg/m² | patients | 106000 ng/mL
O=C(NO)c1ccc(CN(c2cnccn2)c2cnccn2)cc1 | human | oral | 800 mg | multiple doses, twice daily, patients | 1270 ng/mL
C[C@@]1(c2cc(NC(=O)c3ccc(C#N)cn3)ccc2F)C=CSC(N)=N1 | human | oral | 1 mg | single dose | 5.62 ng/mL
COc1cc2c(cc1OC)CN(CCc1ccc(NC(=O)c3cc(OC)c(OC)cc3NC(=O)c3cnc4ccccc4c3)cc1)CC2 | human | intravenous | 1 mg/kg | patients | 2200 nM
CS(=O)(=O)CCNCc1ccc(-c2ccc3ncnc(Nc4ccc(OCc5cccc(F)c5)c(Cl)c4)c3c2)o1 | human | oral | 900 mg | multiple doses, twice daily, steady state, patients | 3570 ng/mL
C/C(=C\c1csc(C)n1)[C@@H]1C[C@@H]2O[C@]2(C)CCC[C@H](C)[C@H](O)[C@@H](C)C(=O)C(C)(C)[C@@H](O)CC(=O)N1 | human | intravenous | 15 mg/m² | patients | 89.6 ng/mL
Oc1cc(O)c2c(c1)O[C@@H](c1ccc(O)c(O)c1)[C@@H](O)C2 | human | oral | 100 mg | single dose | 3.6 ng/mL
C[C@@H](Oc1ccc(S(C)(=O)=O)cc1C(=O)N1C[C@@H]2C[C@]2(c2cc(C(F)(F)F)on2)C1)C(F)(F)F | human | oral | 25 mg | fasted, tablet | 219 nM
CO[C@H]1CC[C@H](N2C(=O)CNc3ncc(-c4ccc(C(C)(C)O)nc4)nc32)CC1 | human | oral | 30 mg | patients | 188 ng/mL
Br.Cc1ccc(Sc2ccccc2N2CCNCC2)c(C)c1 | human | oral | 10 mg | multiple doses, steady state, healthy volunteers | 18 ng/mL
CCO[C@H]1CCN(Cc2c(OC)cc(C)c3[nH]ccc23)[C@H](c2ccc(C(=O)O)cc2)C1 | human | oral | 25 mg | multiple doses, twice daily, patients | 1450 ng/mL
CCn1c(=O)c(-c2cc(NC(=O)Nc3ccccc3)c(F)cc2Br)cc2cnc(NC)cc21 | human | oral | 250 mg | single dose, patients | 1070 ng/mL
